The text below walks through data of PubChem BioAssay AID504382 (The Scripps Research Institute Molecular Screening Center, 2011).

Among all 2,500 compounds or so, about 460 (18%) were called active.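 How the source made its calls: active means mean activation above a cutoff of low control average plus 3 SD from the earlier screen (cut at about 12% in these data); inactive means the rest.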 Only a sample is shown.

This experiment is described as follows: compound fluorescence interference without thin filaments, confirmation, artefact control for cardiac RTF calcium sensitizer project, biochemical (AID 504382). The following applies: IANBD fluorescence interference counterscreen, buffer, EC20 Ca2+; at 7.2 µM; hits give high values; scaled: EC20 calcium 0, EC100 calcium 100. In short, it runs like this:
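Also added: EC20 calcium, 0.472 mM; dosing: single nominal 7.2 µM compound dose, 0.7% DMSO final; timing: 15 min, 25 °C; detection: fluorescence intensity, excitation 480 nm, emission 540 nm; replicates: each compound tested in triplicate wells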
Take `CCN1CC=C2C(C#N)=C(N)C(C#N)(C#N)[C@H](c3cccc(OC)c3OC)[C@H]2C1`: the fluorescence artifact activation was 0.43% (inactive).
Next, `COc1ccc(C2=NS(=O)(=O)N(C)C(C(=O)NC3CCCC3)=C2)cc1`: -0.02% (inactive).
Take `N#C/C(=C/c1ccc(N2CCOCC2)o1)C(=O)Nc1ccccc1`: the fluorescence artifact activation was 0.03% (inactive).
As for `O=S(=O)(Nc1nc2ccccc2nc1N1CCN(c2ccccn2)CC1)c1ccc(Cl)cc1`, the fluorescence artifact activation is -0.09% (inactive).
Next, `Cc1oc2c(cc(NS(=O)(=O)c3ccc(C(C)C)cc3)c3ccccc32)c1C(=O)O`: -0.05% (inactive); `Cc1ccc(C(=O)NCC(=O)OCC(=O)c2ccc(Cl)s2)cc1`: 77.8% (active); `CC1(C)CC(=O)C(C=Nc2cc(C(=O)c3ccccc3)ccc2N)=C(O)C1`: 6.24% (inactive).
On to `COCCN(C(=O)CN1CCCc2ccccc21)c1c(N)n(Cc2ccccc2)c(=O)[nH]c1=O`, for which the fluorescence artifact activation was 3.59% (inactive).
Consider `Cc1cc(C)cc(C(=O)NC(CC(N)=O)c2ccc(N3CCCCCC3)c([N+](=O)[O-])c2)c1` (stereo not given), for which the fluorescence artifact activation was 0.1% (inactive).
Next, `O=C(Nc1nc(-c2nc3ccccc3s2)cs1)C1COc2ccccc2O1` (stereo not given): 11.1% (inactive); `O=C1c2ccsc2SCCN1Cc1ccc(F)cc1`: 7.58% (inactive).
The value for `N#CC1(C#N)CC(C=O)=C(N)C1(C#N)CC(=O)c1ccc(F)cc1` (stereo not given) was 2.93% (inactive); that for `COCC(=O)NC1CCN(S(=O)(=O)c2cccc(C(C)=O)c2)CC1` was 3.2% (inactive); that for `COc1ccc(-n2c(O)c(/C=N/NS(=O)(=O)c3ccc(C)cc3)c3ccccc3c2=O)cc1OC` was 12.8% (active).
As for `O=C(CSc1nc2ccccc2s1)c1cc2ccccc2o1`, the fluorescence artifact activation was 6.22% (inactive).
Turning to `COCCn1c(SCC(=O)Nc2ccc(NC(=O)c3ccco3)c(OC)c2)nc2ccccc2c1=O`, the fluorescence artifact activation was 1.13% (inactive).
Take `Cc1ccc(CC2C(=O)N(c3ccc(C)cc3)C(=O)C2C)cc1` (stereo not given): the fluorescence artifact activation is 0.52% (inactive).
Regarding `CC(=O)Nc1ccccc1C(=O)C(=O)Nc1ccc(F)c(Cl)c1`, the fluorescence artifact activation was 0.02% (inactive).
Next, `COc1ccc(C)cc1NC(=O)CC1COc2ccccc2O1` (stereo not given): 0.06% (inactive); `COc1ccc(/C=C2\SC(c3ccc(C)cc3)=NC2=O)cc1OC`: 0.1% (inactive); `Cc1ccccc1N1C(=O)c2cccc3c(N(C)CCO)ccc(c23)C1=O`: -0.04% (inactive).
As to `COc1cccc(C2C(C#N)=C(N)Oc3cc(C)oc(=O)c32)c1OC` (stereo not given), the fluorescence artifact activation is 6.53% (inactive).
As to `CCOC(=O)C(C)Sc1nnc(Cc2cc(=O)[nH]c(=O)[nH]2)n1-c1ccc(Cl)cc1` (stereo not given), the fluorescence artifact activation is 0.21% (inactive).
Turning to `O=C1NCCCCC1NS(=O)(=O)c1cccc(C(F)(F)F)c1` (stereo not given), the fluorescence artifact activation is 0.33% (inactive).
Regarding `COc1cccc(/C=C(/C#N)c2nc3ccccc3[nH]2)c1OC(C)C(=O)O` (stereo not given), the fluorescence artifact activation is 0.54% (inactive).
The value for `Cc1ccc(CSc2nnc(SCC(=O)N/N=C/c3ccccc3OCC(=O)O)s2)cc1` was 4.19% (inactive).
Next, `CC(C(=O)N1CCc2ccccc2C1)N1C(=O)c2ccccc2C1=O` (stereo not given): 0.12% (inactive); `COc1ccc(NC(=O)NS(=O)(=O)c2ccc(C)cc2)cn1`: 0.39% (inactive).
The value for `CCCN1C=CC(=CC=C(C#N)C#N)C=C1` was 4.48% (inactive).
Turning to `O=C(c1ccccc1)c1ccncc1`, the fluorescence artifact activation is 0.03% (inactive).
Consider `O=C1CCC/C(=N/NC(=O)c2sc3ccccc3c2Cl)C1`, for which the fluorescence artifact activation is 0.36% (inactive).
Take `CC(C)OC(=O)CN1C(=O)S/C(=C/c2ccc(N3CCCCC3)o2)C1=O`: the fluorescence artifact activation was 0.64% (inactive).
With `NC(=O)CC(NC(=O)c1ccc(Br)cc1)c1ccc(N2CCN(c3ccc(F)cc3)CC2)c([N+](=O)[O-])c1` (stereo not given), the fluorescence artifact activation was 13.7% (active).
Next, `N#Cc1c(-c2ccccc2F)cc(C2CC2)nc1SCC(=O)c1cccs1`: 0.28% (inactive); `O=C1CCC[C@@H]2C[C@@]3(C[C@@H]4CCN1[C@H]24)Nc1cc([N+](=O)[O-])ccc1NC3=NC1CCCCC1`: 10.3% (inactive).
Next, `CCN1CC=C2C(C1)C(c1ccc(Cl)s1)C(C#N)=C(N)C2(C#N)C#N` (stereo not given): 2.16% (inactive).
Next, `COc1ccc2noc3c2c1C(=O)c1ccccc1-3`: 0.01% (inactive); `Cn1nc(-c2ccccc2)c(C(=O)Nc2ccc(C(F)(F)F)cc2)c1Cl`: 5.74% (inactive).
Consider `C=CCNC(=O)c1cccc2c1C(=O)c1ccc(N3CCCC3)cc1S2(=O)=O`, for which the fluorescence artifact activation was 0.04% (inactive).
With `OCCN1CCN(CC(O)COc2ccc(C34CC5CC(CC(C5)C3)C4)cc2)CC1` (stereo not given), the fluorescence artifact activation is 32.1% (active).
Next, `CCOC(=O)c1sc(N)c(C#N)c1COC(=O)CNC(=O)c1ccccc1`: -0.01% (inactive); `S=C(NCCCN1CCOCC1)Nc1ccc(-c2nc3ccccc3[nH]2)cc1`: 0.17% (inactive).
Next, `C[C@H](CO)NC(=O)[C@@H]1C[C@H]1[C@@H](NP(=O)(c1ccccc1)c1ccccc1)c1ccccc1`: 0.29% (inactive).
Next, `CN(C)/C=C1\C=C2C(=O)c3ccccc3N2C1=O`: 21% (active).
For `OC(CNCC1CCCO1)Cn1c2ccc(Br)cc2c2cc(Br)ccc21` (stereo not given), the fluorescence artifact activation is 12.3% (active).
Turning to `CCOC(=O)/C(=C/C1=CC(=C/N(C)C)/C(=O)O1)C(C)=O`, the fluorescence artifact activation is 22.1% (active).
As to `CC1CC(C)CN(CCOCCSc2ccccc2)C1` (stereo not given), the fluorescence artifact activation was 28.4% (active).
The value for `COc1ccc(-c2cc3ncc(-c4ccccc4)c(N)n3n2)cc1` was 1.7% (inactive); that for `CN(C)c1ccc(/C=C/C(=O)c2ccc3c(c2)OCO3)cc1` was 2.49% (inactive).
Regarding `O=C(NCCCN1CCCC1=O)c1cccc(S(=O)(=O)Nc2ccc(Br)cc2)c1`, the fluorescence artifact activation is 0.07% (inactive).
The value for `O=C(Nc1ccc(S(=O)(=O)Nc2ncccn2)cc1)c1nn(Cc2ccccc2)c(=O)c2ccccc12` was 303% (active).
With `N#C/C(=C\c1c[nH]c2ccccc12)C(=O)Nc1ncc(Cc2ccc(Cl)cc2Cl)s1`, the fluorescence artifact activation was 5.66% (inactive).
The value for `COCCN=c1scc(-c2cc(OC)c(OC)c(OC)c2)n1/N=C/c1c(C)[nH]c2ccccc12` was 21.1% (active).
For the molecule `CCOc1ccc(C2C(C#N)=C(N)SC(N)=C2C#N)cc1OCC`, the fluorescence artifact activation is 11.7% (active).
The value for `O=C(c1ccccc1)N1CCN(CC#CC2(O)CCCCC2)CC1` was -0.05% (inactive).
Turning to `Nc1nc(SCC(=O)Nc2ccccc2)nc2nc3c(cc12)CCCC3`, the fluorescence artifact activation was 0.24% (inactive).
For `CCN(CC)c1ccc(/C=C/c2cc(-c3ccccc3)c3ccccc3n2)cc1`, the fluorescence artifact activation is 3.44% (inactive).
Regarding `COc1cc(C2C=C(c3cccs3)Nc3ncnn32)cc(OC)c1OC` (stereo not given), the fluorescence artifact activation was 0.2% (inactive).
As to `Cc1ccc2[nH]c(C)c(/C=C/c3cc[n+](C)cc3)c2c1`, the fluorescence artifact activation is 54.8% (active).
Turning to `O=C(CN1C(=O)NC2(CCCCC2)C1=O)Nc1ccccc1Cl`, the fluorescence artifact activation is 0.05% (inactive).
As for `Cc1cc(C)n(-c2ccc([N+](=O)[O-])cc2-c2nn[nH]n2)n1`, the fluorescence artifact activation was 2.39% (inactive).
Take `O=c1oc2c(CN3CCCCC3)c(O)ccc2cc1-c1nc2ccccc2[nH]1`: the fluorescence artifact activation was 60.5% (active).
For the molecule `CCCCNC(=O)Nc1nnc(-c2ccccc2)o1`, the fluorescence artifact activation is 0.13% (inactive).
Next, `CCC1(O)C(=O)OCc2c1cc1n(c2=O)Cc2cc3cc(O)ccc3nc2-1` (stereo not given): 0.27% (inactive); `N#Cc1ccc(CSc2nnc(-c3cnccn3)o2)cc1`: 45.1% (active).
Take `COc1cccc2c1C(=O)c1c(O)c3c(c(O)c1C2=O)CC(O)(C(=O)CO)CC3OC1CC(N(C)C)C(O)C(C)O1` (stereo not given): the fluorescence artifact activation was 40.5% (active).
The value for `COc1cccc(CNC(=O)C2CCCN(c3nc4ccccc4o3)C2)c1` (stereo not given) was 0.08% (inactive).
Next, `CCOC(=O)C1=C(C)N=c2s/c(=C/c3ccc(OCC(=O)O)cc3)c(=O)n2C1c1ccc(SC)cc1` (stereo not given): 0.15% (inactive).
Next, `Cc1nnc(-c2ccccc2)c(=O)n1/N=C/c1c(O)ccc2ccccc12`: 0.11% (inactive); `COc1cccc2c1C(=O)c1c(O)c3c(c(O)c1C2=O)CC(O)(C(C)=O)CC3OC1CC(N(C)C)C(O)C(C)O1` (stereo not given): 0% (inactive).
Take `Cc1ccc(NC(=O)/C(C#N)=C/c2ccc(C)s2)c(C)c1`: the fluorescence artifact activation is 0.06% (inactive).
The value for `COc1ccc(OC)c(NC(=O)c2cc(S(=O)(=O)N(C)C)ccc2N2CCCC2)c1` was 0.05% (inactive); that for `CCOC(=O)c1sc(-c2ccc(F)cc2)cc1NC(=O)Nc1ccccc1OC` was 7.09% (inactive); that for `COCCN1C(=O)/C(=C/c2ccc(N3CCCC3)cc2)SC1=S` was 0.34% (inactive).
The value for `Cc1cccc(NC2=Nc3ccccc3N3C2=Nc2c(c(C)nn2-c2ccccc2)C3c2ccc(O)c(O)c2)c1` (stereo not given) was 96.4% (active); that for `COc1ccc(-c2nnc(SCC(=O)c3ccc[nH]3)n2-c2ccccc2)cc1` was 0.12% (inactive); that for `C=CCNc1nnc(SCC(=O)N2CCC(C(N)=O)CC2)s1` was 2.23% (inactive).
Next, `Cc1cc2nc3c(=O)[nH]c(=O)[nH]c3nc2c([N+](=O)[O-])c1N`: 0.02% (inactive).
In the case of `CCOC(=O)CNc1ccc2c(c1)OCO2`, the fluorescence artifact activation is 2.35% (inactive).
As for `COCCNC(=O)/C(C#N)=C/c1ccc(N2CCOCC2)o1`, the fluorescence artifact activation is -0.05% (inactive).
Next, `CC(=O)NC(CCS(C)(=O)=O)C(=O)Nc1cc(C)on1` (stereo not given): 0.57% (inactive); `COc1ccc(CN=C2NC(=O)CC(C(=O)Nc3ccc(F)cc3)S2)cc1` (stereo not given): 1.74% (inactive); `CNc1ccc2c3c(cccc13)C(=O)N(C)C2=O`: 40.8% (active).
The value for `O=C(Nc1ccc(S(=O)(=O)Nc2ncccn2)cc1)C1CC(=O)N(c2ccccc2)C1` (stereo not given) was -0.09% (inactive); that for `COc1ccccc1N=C1NC(=O)/C(=C/c2ccc(N(C)C)cc2)S1` was 0.13% (inactive); that for `Oc1ccc2nnc3c(Br)cnn3c2c1` was 0.07% (inactive).
The value for `O=C(Cc1ccccc1Cl)Nc1cccnc1` was 1.8% (inactive); that for `Cc1onc(-c2c(F)cccc2Cl)c1C(N)=S` was 6.57% (inactive); that for `CCOc1ccc(Cn2c3ccc(OC)cc3c3nc4ccccc4nc32)cc1` was 23.1% (active).
As to `CCC12OC(=N)C(C#N)(C1C)C(C#N)(C#N)C(c1ccccc1)O2` (stereo not given), the fluorescence artifact activation is -0.03% (inactive).
